Bioassay records from PubChem BioAssay.
This is a sample that favours compounds with a hit; in the whole collection about 4.1% have one here.
KCNK9 inh – inhibitors of human KCNK9 two-pore domain potassium channel; Q9NPC2; HEK293 KCNK9, FluxOR thallium flux fluorescence; stronger effect = lower value; B-score at 10 µM; 1.2% of 310,000 active; AID 488922;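 active = ratio B-score over 3 SD below the library mean, with starting fluorescence within 5 SD of its mean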;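 note: negative B-score means less thallium flux so channel inhibition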
KCNQ1 act – human KCNQ1 channel potentiation or activation. CHO-K1 KCNQ1, thallium flux FluxOR fluorescence; stronger effect = higher value. B-score at 10 µM. 0.35% of 310,000 active. AID 2648;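 active = fluorescence ratio B-score, a plate-corrected score, at least three library SD, with initial intensity B-score within 5 SD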
Target sequence (P51787 whole entry, looked up): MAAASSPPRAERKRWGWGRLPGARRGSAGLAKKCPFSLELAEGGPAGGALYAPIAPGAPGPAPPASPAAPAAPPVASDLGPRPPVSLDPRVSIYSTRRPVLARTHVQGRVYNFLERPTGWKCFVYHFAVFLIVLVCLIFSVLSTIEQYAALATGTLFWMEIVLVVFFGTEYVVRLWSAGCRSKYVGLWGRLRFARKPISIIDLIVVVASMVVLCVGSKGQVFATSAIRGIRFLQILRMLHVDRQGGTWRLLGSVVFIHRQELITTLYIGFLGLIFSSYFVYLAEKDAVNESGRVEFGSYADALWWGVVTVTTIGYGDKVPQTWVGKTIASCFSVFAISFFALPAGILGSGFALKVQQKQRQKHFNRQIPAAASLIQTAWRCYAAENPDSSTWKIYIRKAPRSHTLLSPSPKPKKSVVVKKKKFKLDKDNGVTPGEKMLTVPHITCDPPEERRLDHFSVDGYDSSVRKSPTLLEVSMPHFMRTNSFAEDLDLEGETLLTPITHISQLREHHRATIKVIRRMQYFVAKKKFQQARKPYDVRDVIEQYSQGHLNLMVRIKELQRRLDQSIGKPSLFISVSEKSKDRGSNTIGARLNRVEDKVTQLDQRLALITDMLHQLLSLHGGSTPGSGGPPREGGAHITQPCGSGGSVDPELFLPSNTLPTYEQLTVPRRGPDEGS
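Schedule – 37 °C overnight plating, 90-min dark dye load, 20-min compound pretreatment · System – stable KCNQ1 CHO-K1 line · Probe or stimulus – thallium- and potassium-containing depolarizing buffer · Measured by – kinetic FluxOR fluorescence, 10 s baseline plus 110 s post-stimulus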
KCC2 mod – KCC2 (human) Cl- transport modulation; Q9H2X9; KCC2 cells, thallium flux FluoZin-2 fluorescence; B-score of Tl+ flux slope (higher = more flux/activation; lower = inhibition) at 10 µM; 2.2% of 190,000 active;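 active = thallium flux slope and its plate-corrected score both differing from the plate sample mean at a set confidence after two filtering rounds, in either direction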;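 note: slope of fluorescence scaled to starting intensity during 10 to 20 s after thallium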
KCNQ1 inh – blocks the human KCNQ1 potassium channel; P51787; B-score at 10 µM; CHO-K1 KCNQ1, FluxOR thallium flux fluorescence; stronger effect = higher value; 1.3% of 310,000 active; AID 2642;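 active = compounds whose thallium flux B-score, printed positive for inhibition, exceeds three library SD while starting fluorescence stays within three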;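 note: channel opened by potassium depolarization with thallium stimulus after 20 min compound exposure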
hERG protect – shields human hERG channel from block by proarrhythmic agents. Q12809. CHO-hERG, FluxOR thallium flux, dofetilide IC70 present. activation (rescue from dofetilide block), less the hit threshold, % at 10 µM. 0.51% of 310,000 active. AID 1511;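 active = activation above the mean of controls blocked by dofetilide plus 5 SD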;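 note: thallium influx through hERG after potassium depolarization seen as dye fluorescence rise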
KCNK3 inh – human KCNK3 channel inhibition, primary screen. CHO-KCNK3 thallium flux, FluxOR fluorescence; stronger effect = lower value. O14649. 0.84% of 340,000 active. B-score at 10 µM;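 active = B-score under library mean minus 4 SD, starting fluorescence ratio at most library mean plus 5 SD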;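 note: more negative B-score means stronger inhibition of thallium flux through KCNK3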
* = called active by the depositor; i = inactive; / = no result shown.

SMILES | KCNK9 inh | KCNQ1 act | KCC2 mod | KCNQ1 inh | hERG protect | KCNK3 inh
O=C(O)CC1(CC(=O)Nc2cc(C(F)(F)F)cc(C(F)(F)F)c2)CCCCC1 | i | i | -1.92 | 7* | -8.3 | i
CC(C)n1c(=O)n(CC(=O)NCC2CCCO2)c(=O)c2c3c(sc21)COC(C)(C)C3 (centres undefined) | i | i | / | i | -12.2 | i
O=C(O)CSc1cccc[n+]1[O-] | i | i | 0.201 | i | -4.2 | i
Cc1ccccc1NS(=O)(=O)c1ccc(C(=O)N2CCCC(C(F)(F)F)C2)cc1 (centres undefined) | i | i | / | i | -2.5 | i
CCn1cc(C(=O)NC2CCCc3c2cnn3-c2cccc(C)c2C)cn1 (centres undefined) | i | i | / | 8* | -16.5 | i
CS(=O)(=O)c1nc(-c2ccc(F)cc2)cc(C(F)(F)F)n1 | i | i | -0.844 | i | -21.3 | i
N#CC1=C(N)n2c(s/c(=C\c3ccco3)c2=O)=C(C#N)C1c1ccco1 (centres undefined) | i | i | 0.819 | i | -6.7 | i
C/C(=N\NC(=O)CNc1ccc(F)cc1)c1cc2ccccc2o1 | i | i | 0.414 | i | -7.6 | i
NC(=O)C1CCN(C2=C(NS(=O)(=O)c3ccccc3)C(=O)c3ccccc3C2=O)CC1 | i | i | 0.469 | i | -14.8 | i
Cc1cccc(N2CCN(C(=O)Cn3sc4nc(C)cc(C)c4c3=O)CC2C)c1 (centres undefined) | i | 14* | / | i | -7.8 | i
COc1ccc(/C(N)=N/OC(=O)c2ccc3c(c2)OCO3)cc1OC | i | i | 0.0736 | i | 5.9* | i
CCOc1ccc(S(=O)(=O)Nc2ccc(C(=O)NCC(c3ccccc3)N(C)C)cc2)cc1 (centres undefined) | i | i | / | i | -14.7 | i
CCOC(=O)CCCNC(=O)CSc1nc2ccc(OCC)cc2[nH]1 | i | i | -0.0305 | i | 7.2* | i
CC(C)C[C@@H](CNCC(=O)[C@H](CC(C)C)NC(=O)c1[nH]cnc1C(=O)N[C@@H](C)CN)NC(=O)c1nc[nH]c1C(=O)N[C@@H](CC(=O)O)C(=O)O | / | / | / | / | / | i
Cc1ccc(-c2nn(-c3ccccc3)cc2C2SCC(=O)N2Cc2ccccc2)o1 (centres undefined) | i | i | -0.412 | 7* | -19.6 | i
CN1CCC(N(C)C(=O)c2cc(-c3ccc(F)cc3)nc3ccccc23)CC1 | / | / | / | / | / | i
CC(=O)NC1=C(NC2CCS(=O)(=O)C2)C(=O)c2ccccc2C1=O (centres undefined) | i | 12* | -0.335 | i | 3.3 | i
Cc1[nH]c2ccc(F)cc2c1CCN(Cc1ccncc1)C(=S)Nc1ccc(F)cc1 | -7.12* | i | -0.583 | i | -14.8 | i
O=C(Cc1cccc(NC(=O)C2CCN(S(=O)(=O)c3cccc([N+](=O)[O-])c3)CC2)c1)Nc1cccc(C(=O)N2CCOCC2)c1 | / | / | / | / | / | i
CCOC(=O)c1c(NC(=O)Cc2cccs2)sc(C(=O)NC2CCCCC2)c1C | i | i | 0.546 | i | -2.9 | i
O=C1N(Cc2cccc(Cl)c2)C[C@@H]2C[C@@H](c3cccn3-c3nccs3)N3CCC[C@@]123 | i | i | / | i | -10.3 | i
O=C(/C=C/c1cccc(F)c1)OCC(=O)N1CCc2ccccc21 | / | / | / | / | / | i
Cn1c(SCc2c(Cl)cccc2Cl)nc(C(F)(F)F)cc1=O | -6.67* | i | 0.27 | i | -5.0 | i
CCOc1ccc(NC(=O)Nc2cccc(C(=O)O)c2)cc1 | i | i | 1.04 | i | -1.8 | i
Cc1cc(-n2c(C)cc(C(=O)CSc3ncnc4ccccc34)c2C)no1 | i | i | -1.34 | 6* | -19.1 | i
SMILES | KCNK9 inh | KCNQ1 act | KCC2 mod | KCNQ1 inh | hERG protect | KCNK3 inh
CCNC(=S)Nc1ccccc1-c1ccccc1 | i | i | 0.21 | i | -2.5 | i
O=C(NNc1ncc(C(F)(F)F)cc1Cl)c1c(Cl)cccc1Cl | i | i | 3.76* | i | -9.3 | i
CCOc1ccc(S(=O)(=O)N2CCCC(C(=O)N3CCN(c4ccccc4)CC3)C2)cc1 (centres undefined) | i | i | / | i | -9.6 | i
CC(C)NC(=O)CN(Cc1ccc(F)cc1)C(=O)CCC(=O)Nc1nccs1 | i | i | / | i | -12.1 | i
CCCc1nc2oc3c(NCCN(C)C)ncnc3c2c2c1CCCC2 | i | 8* | -1.24 | i | -7.1 | i
COc1cc2c(cc1NC(=S)Nc1cccc(C(F)(F)F)c1)oc1ccccc12 | i | i | 0.745 | 7* | -21.4 | i
COc1ccc(C(=O)n2nc(C)cc2C)cc1OC | i | i | 0.214 | i | -4.7 | i
COc1ccc(C(CNC(=O)c2cccc(S(=O)(=O)NCc3ccccc3)c2)N(C)C)cc1 (centres undefined) | i | i | / | i | -8.1 | i
O=C1C=C(c2ccc3cc[nH]c3c2)C[C@@H](c2ccc3c(c2)OCO3)C1 | / | / | / | / | / | i
CN(C(=O)c1ccc2c(Cl)c3c(nc2c1)CCC3)c1ccccc1 | i | i | -1.25 | i | -13.4 | i
O=C(CCc1ccccc1)Nc1nnc(-c2ccc3c(c2)CCCC3)o1 | i | i | 2.59 | i | -19.8 | i
O=C(CN1CC[n+]2c(-c3cccs3)csc21)c1ccc(-c2ccccc2)cc1 | i | i | 3.17* | i | -21.7 | i
CCc1ccc(-n2cc(-c3ccc(F)cc3)[n+]3c2SCCC3)cc1 | i | i | 1.05 | 6* | -17.7 | i
CCOC(=O)C1(Cc2ccc(Cl)cc2)CCN(C(C)Cc2ccc(O)c(OC)c2)CC1 (centres undefined) | i | i | / | 13* | -16.2 | i
COc1ccccc1-n1c(C)nc(=O)c(-c2ccccc2)c1C | i | i | / | i | 5.3* | i
COc1nc(-c2ccccc2)cc(C(F)(F)F)n1 | i | i | -0.548 | i | 4.7* | i
C=C(C)CSc1cc(C)c(C#N)c2nc3ccccc3n12 | i | i | -1.77 | 6* | -25.5 | i
O=C(/C=C/c1cccs1)c1ccco1 | / | / | / | / | / | i
O=C(NCC1COCCO1)c1ccc2nc(Cc3cccc(Cl)c3)oc2c1 (centres undefined) | i | i | / | i | -7.8 | i
O=c1cc(OCc2ccccc2)cc[nH]1 | / | / | / | / | / | i
COc1ccccc1NCC(=O)n1nc(C)cc1C | i | i | 1.42 | i | 6.7* | i
Cc1cc(C)c(Cn2cnc(-c3ccc([N+](=O)[O-])cc3)c2)c(C)c1 | i | i | / | 6* | -9.7 | i
CCN(C(=O)COC(=O)CCC(=O)c1cccs1)c1ccccc1 | / | / | / | / | / | i
Cc1nc2ccccc2n1Cc1ccc(Cl)cc1 | i | i | / | 6* | -4.8 | i
